Assay results as given in ChEMBL document CHEMBL1649231, “In vitro activities of panduratin A against clinical Staphylococcus strains” (2009).
In brackets after ≈: the same amount, converted by molar mass.

Legend:
Assay type in all cases: functional
Staphylococcus aureus [1] = test: Bactericidal activity against methicillin-susceptible Staphylococcus aureus after 24 hrs by plate counting method
Outline: (§1)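 Clinical staphylococcal isolates from patient body fluids, blood, genital secretions, pus or sputum; species by conventional methods or Vitek. Twofold dilutions in Mueller-Hinton broth, inoculum 5 × 10^5 CFU/ml, 37°C aerobic 24 h (CLSI M7-A6 microdilution). About 100 μl from each well without visible growth spread on MHA; 37°C 24 h. MBC = lowest concentration giving no growth on agar.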

Mammaliicoccus sciuri [2] = test: Antimicrobial activity against methicillin-resistant coagulase-negative Staphylococcus sciuri after 24 hrs by broth microdilution method
Outline: (§2)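 Clinical isolates came from blood, body fluids, genital secretions, pus or sputum, identified conventionally or by Vitek. MICs were run by CLSI M7-A6 broth microdilution in Mueller-Hinton broth with 5 × 10^5 CFU/ml inoculum. Agents were twofold serially diluted, starting from 10% DMSO. Drug-free and uninoculated controls were included. Plates were incubated aerobically at 37°C for 24 h; MIC is the lowest concentration giving no visible growth.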

[3] = system: Staphylococcus haemolyticus; test: Bactericidal activity against methicillin-resistant coagulase-negative Staphylococcus haemolyticus after 24 hrs by plate counting method
Staphylococcus simulans [4] = test: Antimicrobial activity against methicillin-resistant coagulase-negative Staphylococcus simulans assessed as resistant isolates after 24 hrs by broth microdilution method
Staphylococcus hominis [5] = test: Bactericidal activity against methicillin-resistant coagulase-negative Staphylococcus hominis after 24 hrs by plate counting method
Staphylococcus simulans [6] = test: Bactericidal activity against methicillin-susceptible coagulase-negative Staphylococcus simulans after 24 hrs by plate counting method; outline: as §1
Staphylococcus aureus [7] = test: Antimicrobial activity against methicillin-susceptible Staphylococcus aureus assessed as susceptible isolates after 24 hrs by broth microdilution method
Mammaliicoccus sciuri [8] = test: Bactericidal activity against methicillin-susceptible coagulase-negative Staphylococcus sciuri after 24 hrs by plate counting method; outline: as §1
Staphylococcus hominis [9] = test: Antimicrobial activity against methicillin-susceptible coagulase-negative Staphylococcus hominis after 24 hrs by broth microdilution method; outline: as §2
[10] = system: Staphylococcus epidermidis; test: Antimicrobial activity against methicillin-resistant coagulase-negative Staphylococcus epidermidis assessed as resistant isolates after 24 hrs by broth microdilution method
[11] = system: Staphylococcus epidermidis; test: Bactericidal activity against methicillin-susceptible coagulase-negative Staphylococcus epidermidis after 24 hrs by plate counting method; outline: as §1
Staphylococcus hominis [12] = test: Antimicrobial activity against methicillin-resistant coagulase-negative Staphylococcus hominis assessed as resistant isolates after 24 hrs by broth microdilution method
Mammaliicoccus sciuri [13] = test: Antimicrobial activity against methicillin-resistant coagulase-negative Staphylococcus sciuri assessed as resistant isolates after 24 hrs by broth microdilution method
[14] = system: Staphylococcus haemolyticus; test: Antimicrobial activity against methicillin-susceptible coagulase-negative Staphylococcus haemolyticus assessed as susceptible isolates after 24 hrs by broth microdilution method
Staphylococcus hominis [15] = test: Antimicrobial activity against methicillin-susceptible coagulase-negative Staphylococcus hominis assessed as resistant isolates after 24 hrs by broth microdilution method
Staphylococcus simulans [16] = test: Antimicrobial activity against methicillin-resistant coagulase-negative Staphylococcus simulans after 24 hrs by broth microdilution method; outline: as §2
[17] = system: Staphylococcus haemolyticus; test: Antimicrobial activity against methicillin-susceptible coagulase-negative Staphylococcus haemolyticus assessed as resistant isolates after 24 hrs by broth microdilution method
Staphylococcus simulans [18] = test: Antimicrobial activity against methicillin-susceptible coagulase-negative Staphylococcus simulans after 24 hrs by broth microdilution method; outline: as §2
Staphylococcus simulans [19] = test: Antimicrobial activity against methicillin-susceptible coagulase-negative Staphylococcus simulans assessed as resistant isolates after 24 hrs by broth microdilution method
Staphylococcus hominis [20] = test: Antimicrobial activity against methicillin-susceptible coagulase-negative Staphylococcus hominis assessed as susceptible isolates after 24 hrs by broth microdilution method
Staphylococcus aureus [21] = test: Antimicrobial activity against methicillin-susceptible Staphylococcus aureus after 24 hrs by broth microdilution method; outline: as §2
Staphylococcus simulans [22] = test: Bactericidal activity against methicillin-resistant coagulase-negative Staphylococcus simulans after 24 hrs by plate counting method; outline: as §1
Staphylococcus aureus [23] = test: Antimicrobial activity against methicillin-resistant Staphylococcus aureus after 24 hrs by broth microdilution method; outline: as §2
Staphylococcus aureus [24] = test: Bactericidal activity against methicillin-resistant Staphylococcus aureus after 24 hrs by plate counting method
[25] = system: Staphylococcus haemolyticus; test: Antimicrobial activity against methicillin-resistant coagulase-negative Staphylococcus haemolyticus assessed as resistant isolates after 24 hrs by broth microdilution method
Mammaliicoccus sciuri [26] = test: Bactericidal activity against methicillin-resistant coagulase-negative Staphylococcus sciuri after 24 hrs by plate counting method; outline: as §1
Mammaliicoccus sciuri [27] = test: Antimicrobial activity against methicillin-susceptible coagulase-negative Staphylococcus sciuri assessed as susceptible isolates after 24 hrs by broth microdilution method
Outline: (§3)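 Clinical isolates from blood, body fluids, pus, sputum or genital secretions, identified conventionally or by Vitek, were tested alongside ATCC 29213 and ATCC 12228 controls. CLSI M7-A6 broth microdilution in Mueller-Hinton broth used twofold dilutions from a 10% DMSO solution and 5 × 10^5 CFU/ml inoculum. Drug-free and uninoculated wells served as controls; incubation was aerobic at 37°C for 24 h. MIC was the lowest concentration with no visible growth.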

[28] = system: Staphylococcus epidermidis; test: Antimicrobial activity against methicillin-susceptible coagulase-negative Staphylococcus epidermidis assessed as susceptible isolates after 24 hrs by broth microdilution method
[29] = system: Staphylococcus epidermidis; test: Bactericidal activity against methicillin-resistant coagulase-negative Staphylococcus epidermidis after 24 hrs by plate counting method
Mammaliicoccus sciuri [30] = test: Antimicrobial activity against methicillin-susceptible coagulase-negative Staphylococcus sciuri assessed as resistant isolates after 24 hrs by broth microdilution method
[31] = system: Staphylococcus haemolyticus; test: Antimicrobial activity against methicillin-resistant coagulase-negative Staphylococcus haemolyticus after 24 hrs by broth microdilution method; outline: as §2
Staphylococcus simulans [32] = test: Antimicrobial activity against methicillin-susceptible coagulase-negative Staphylococcus simulans assessed as susceptible isolates after 24 hrs by broth microdilution method; outline: as §3
Staphylococcus aureus [33] = test: Antimicrobial activity against methicillin-susceptible Staphylococcus aureus assessed as resistant isolates after 24 hrs by broth microdilution method
[34] = system: Staphylococcus epidermidis; test: Antimicrobial activity against methicillin-resistant coagulase-negative Staphylococcus epidermidis after 24 hrs by broth microdilution method; outline: as §2
[35] = system: Staphylococcus epidermidis; test: Antimicrobial activity against methicillin-susceptible coagulase-negative Staphylococcus epidermidis after 24 hrs by broth microdilution method; outline: as §2
[36] = system: Staphylococcus haemolyticus; test: Antimicrobial activity against methicillin-susceptible coagulase-negative Staphylococcus haemolyticus after 24 hrs by broth microdilution method; outline: as §2
Staphylococcus aureus [37] = test: Antimicrobial activity against methicillin-resistant Staphylococcus aureus assessed as resistant isolates after 24 hrs by broth microdilution method
[38] = system: Staphylococcus epidermidis; test: Antimicrobial activity against methicillin-susceptible coagulase-negative Staphylococcus epidermidis assessed as resistant isolates after 24 hrs by broth microdilution method
Staphylococcus hominis [39] = test: Bactericidal activity against methicillin-susceptible coagulase-negative Staphylococcus hominis after 24 hrs by plate counting method; outline: as §1
[40] = system: Staphylococcus haemolyticus; test: Bactericidal activity against methicillin-susceptible coagulase-negative Staphylococcus haemolyticus after 24 hrs by plate counting method; outline: as §1
Staphylococcus hominis [41] = test: Antimicrobial activity against methicillin-resistant coagulase-negative Staphylococcus hominis after 24 hrs by broth microdilution method; outline: as §2
Mammaliicoccus sciuri [42] = test: Antimicrobial activity against methicillin-susceptible coagulase-negative Staphylococcus sciuri after 24 hrs by broth microdilution method; outline: as §2
[43] = Staphylococcus haemolyticus, 24 h
[44] = Staphylococcus epidermidis, 24 h

CC1(C)S[C@@H]2[C@H](NC(=O)[C@H](N)c3ccccc3)C(=O)N2[C@H]1C(=O)O [AMPICILLIN]
MBC50 (Staphylococcus aureus [1]): 64 µg/mL (≈ 183 µM)
MBC90 (Staphylococcus aureus [1]): 128 µg/mL (≈ 366 µM)
MBC (Staphylococcus aureus [1]; Staphylococcus aureus, 24 h): 1 µg/mL (≈ 2.86 µM)
MIC50 (Mammaliicoccus sciuri [2]): 16 µg/mL (≈ 45.8 µM)
MIC90 (Mammaliicoccus sciuri [2]): 64 µg/mL (≈ 183 µM)
MBC50 [3]: 32 µg/mL (≈ 91.6 µM)
MBC90 [3]: 256 µg/mL (≈ 733 µM)
MBC [3, 43]: > 2 µg/mL
Activity (Staphylococcus simulans [4]): 100%
MBC50 (Staphylococcus hominis [5]): 32 µg/mL (≈ 91.6 µM)
MBC90 (Staphylococcus hominis [5]): 256 µg/mL (≈ 733 µM)
MBC (Staphylococcus hominis [5]; Staphylococcus hominis, 24 h): > 2 µg/mL
MBC50 (Staphylococcus simulans [6]): 4 µg/mL (≈ 11.4 µM)
MBC90 (Staphylococcus simulans [6]): 128 µg/mL (≈ 366 µM)
Activity (Staphylococcus aureus [7]): 0%
MBC50 (Mammaliicoccus sciuri [8]): 4 µg/mL (≈ 11.4 µM)
MBC90 (Mammaliicoccus sciuri [8]): 128 µg/mL (≈ 366 µM)
MBC (Mammaliicoccus sciuri [8]; Mammaliicoccus sciuri, 24 h): 1 µg/mL (≈ 2.86 µM)
MIC50 (Staphylococcus hominis [9]): 2 µg/mL (≈ 5.72 µM)
MIC90 (Staphylococcus hominis [9]): 16 µg/mL (≈ 45.8 µM)
Activity [10]: 100%
MBC50 [11]: 4 µg/mL (≈ 11.4 µM)
MBC90 [11]: 128 µg/mL (≈ 366 µM)
MBC [11, 44]: 1 µg/mL (≈ 2.86 µM)
Activity (Staphylococcus hominis [12]): 100%
Activity (Mammaliicoccus sciuri [13]): 100%
Activity [14]: 0%
Activity (Staphylococcus hominis [15]): 100%
MIC50 (Staphylococcus simulans [16]): 16 µg/mL (≈ 45.8 µM)
MIC90 (Staphylococcus simulans [16]): 64 µg/mL (≈ 183 µM)
Activity [17]: 100%
MIC50 (Staphylococcus simulans [18]): 2 µg/mL (≈ 5.72 µM)
MIC90 (Staphylococcus simulans [18]): 16 µg/mL (≈ 45.8 µM)
Activity (Staphylococcus simulans [19]): 100%
Activity (Staphylococcus hominis [20]): 0%
MIC50 (Staphylococcus aureus [21]): 32 µg/mL (≈ 91.6 µM)
MIC90 (Staphylococcus aureus [21]): 32 µg/mL (≈ 91.6 µM)
MBC50 (Staphylococcus simulans [22]): 32 µg/mL (≈ 91.6 µM)
MBC90 (Staphylococcus simulans [22]): 256 µg/mL (≈ 733 µM)
MBC (Staphylococcus simulans [22]; Staphylococcus simulans, 24 h): > 2 µg/mL
MIC50 (Staphylococcus aureus [23]): 16 µg/mL (≈ 45.8 µM)
MIC90 (Staphylococcus aureus [23]): 64 µg/mL (≈ 183 µM)
MBC90 (Staphylococcus aureus [24]): 256 µg/mL (≈ 733 µM)
MBC (Staphylococcus aureus [24]; Staphylococcus aureus, 24 h): 32 µg/mL (≈ 91.6 µM)
Activity [25]: 100%
MBC50 (Mammaliicoccus sciuri [26]): 32 µg/mL (≈ 91.6 µM)
MBC90 (Mammaliicoccus sciuri [26]): 256 µg/mL (≈ 733 µM)
MBC (Mammaliicoccus sciuri [26]; Mammaliicoccus sciuri, 24 h): > 2 µg/mL
Activity (Mammaliicoccus sciuri [27]): 0%
Activity [28]: 0%
MBC50 [29]: 32 µg/mL (≈ 91.6 µM)
MBC90 [29]: 256 µg/mL (≈ 733 µM)
MBC [29, 44]: > 2 µg/mL
Activity (Mammaliicoccus sciuri [30]): 100%
MIC50 [31]: 16 µg/mL (≈ 45.8 µM)
MIC90 [31]: 64 µg/mL (≈ 183 µM)
Activity (Staphylococcus simulans [32]): 0%
Activity (Staphylococcus aureus [33]): 100%
MIC50 [34]: 16 µg/mL (≈ 45.8 µM)
MIC90 [34]: 64 µg/mL (≈ 183 µM)
MIC50 [35]: 2 µg/mL (≈ 5.72 µM)
MIC90 [35]: 16 µg/mL (≈ 45.8 µM)
MIC50 [36]: 2 µg/mL (≈ 5.72 µM)
MIC90 [36]: 16 µg/mL (≈ 45.8 µM)
Activity (Staphylococcus aureus [37]): 100%
Activity [38]: 100%
MBC50 (Staphylococcus hominis [39]): 4 µg/mL (≈ 11.4 µM)
MBC90 (Staphylococcus hominis [39]): 128 µg/mL (≈ 366 µM)
MBC (Staphylococcus hominis [39]; Staphylococcus hominis, 24 h): 1 µg/mL (≈ 2.86 µM)
MBC50 [40]: 4 µg/mL (≈ 11.4 µM)
MBC90 [40]: 128 µg/mL (≈ 366 µM)
MBC [40, 43]: 1 µg/mL (≈ 2.86 µM)
MIC50 (Staphylococcus hominis [41]): 16 µg/mL (≈ 45.8 µM)
MIC90 (Staphylococcus hominis [41]): 64 µg/mL (≈ 183 µM)
MIC50 (Mammaliicoccus sciuri [42]): 2 µg/mL (≈ 5.72 µM)
MIC90 (Mammaliicoccus sciuri [42]): 16 µg/mL (≈ 45.8 µM)
